These results are taken from ChEMBL document CHEMBL1143911, “Studies on quinones. Part 42: Synthesis of furylquinone and hydroquinones with antiproliferative activity against human tumor cell lines” (2008).

What all share (format): functional
One experiment concerns MCF7. As to the kind of experiment: Cytotoxicity against human MCF7 cells after 48 hrs. The conditions noted are these: MCF7, 48 h. The method, boiled down: (§1)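 Adherent cells kept in RPMI-1640 with 5% heat-inactivated FBS, 2 mM glutamine and 50 µg/mL gentamycin at 37 °C, 5% CO2. Plated at 1.5 × 10⁵ cells/mL, attached overnight, then given five concentrations (maximum 150 µM; DMSO stocks diluted in medium) for 48 h. Fixed in situ, SRB-stained, absorbance at 492 nm. GI50 (50% inhibition of net growth) taken from dose–response curves.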

The next experiment relates to NCI-H460. The experiment in a line: Cytotoxicity against human NCI-H460 cells after 48 hrs. The conditions noted are these: NCI-H460, 48 h. The procedure, abridged: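 Adherent cells kept in RPMI-1640 with 5% heat-inactivated FBS, 2 mM glutamine and 50 µg/mL gentamycin at 37 °C, 5% CO2. Plated at 7.5 × 10⁴ cells/mL, attached overnight, then given five concentrations (maximum 150 µM; DMSO stocks diluted in medium) for 48 h. Fixed in situ, SRB-stained, absorbance at 492 nm. GI50 (50% inhibition of net growth) taken from dose–response curves.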

A further experiment deals with SF-268. The experiment in a line: Cytotoxicity against human SF268 cells after 48 hrs. The conditions noted are these: SF-268, 48 h. The method, boiled down: as §1

For `CN(C)/N=C/c1ccc(-c2c(O)ccc(O)c2C=O)o1`, the GI50 (usually the concentration giving 50% growth inhibition) was 29.4 µM in the experiment on MCF7, 93 µM in the experiment on NCI-H460 and 38.3 µM in the experiment with SF-268.
On the same counts, the results for `O=Cc1c(O)ccc(O)c1Cl` are 15.6 µM, 122 µM and 18.8 µM.
On the same counts, the results for `CN(C)/N=C/c1ccc(C2=CC(=O)C=CC2=O)o1` are 33.5 µM, 148 µM and 100 µM.
For `O=Cc1ccc(-c2c(O)ccc(O)c2C=O)o1`, in that order: 20.3 µM, 80.2 µM and 35.8 µM.
In the case of `CCCCSc1c(O)ccc(O)c1C(C)=O`, the GI50 worked out at 29.2 µM in the experiment with MCF7, 63.3 µM in the experiment on NCI-H460 and 27.5 µM in the experiment on SF-268.
Consider `COc1cccc2c1C(=O)c1c(O)c3c(c(O)c1C2=O)C[C@@](O)(C(=O)CO)C[C@@H]3O[C@H]1C[C@H](N)[C@H](O)[C@H](C)O1` [DOXORUBICIN], for which the figures for the GI50 in the experiment with MCF7, with NCI-H460 and in the experiment with SF-268 were 0.0428 µM, 0.094 µM and 0.093 µM, respectively.
Turning to `CN(C)/N=C/c1ccc(C2=CC(=O)c3ccccc3C2=O)o1`, the GI50 came out at 7.7 µM with MCF7, 6.8 µM in the experiment with NCI-H460 and 6.5 µM in the experiment with SF-268.
On the same counts, the results for `CN(C)/N=C/c1ccc(C2=C(Cl)C(=O)c3ccccc3C2=O)o1` are 8.1 µM, 10.9 µM and 9.3 µM.
On the same counts, the results for `COC1=CC(=O)C(c2ccc(/C=N/N(C)C)o2)=CC1=O` are 8.2 µM, 27.2 µM and 9.1 µM.
